# Assay outcomes from PubChem BioAssay.
# FLuc inhib CS: inhibits firefly luciferase, flagging false hits in luciferase inhibition screens; P08659; ATPLite firefly luciferase biochemical luminescence, 10 min; inhibition, % at 10 µM; actives 1.5% (n = 200,000); AID 1006;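 active means inhibition above about 50% when tested at 10 µM, limit read from the data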
# Target sequence (P08659 whole entry, looked up): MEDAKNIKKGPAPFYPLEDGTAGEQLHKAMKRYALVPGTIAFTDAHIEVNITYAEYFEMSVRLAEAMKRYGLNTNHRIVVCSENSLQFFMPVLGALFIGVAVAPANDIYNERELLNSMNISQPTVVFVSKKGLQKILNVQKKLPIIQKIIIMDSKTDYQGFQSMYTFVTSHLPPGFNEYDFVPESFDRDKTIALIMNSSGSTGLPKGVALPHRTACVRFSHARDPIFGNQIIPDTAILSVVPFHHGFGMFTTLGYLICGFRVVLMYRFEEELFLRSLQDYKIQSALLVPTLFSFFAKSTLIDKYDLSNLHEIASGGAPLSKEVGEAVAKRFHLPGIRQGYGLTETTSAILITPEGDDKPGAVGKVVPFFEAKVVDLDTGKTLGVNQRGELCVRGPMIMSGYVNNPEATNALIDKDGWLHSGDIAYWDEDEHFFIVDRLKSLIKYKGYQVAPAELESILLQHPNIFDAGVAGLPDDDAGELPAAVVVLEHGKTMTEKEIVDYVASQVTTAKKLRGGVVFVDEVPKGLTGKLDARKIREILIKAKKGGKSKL
# FLuc stim CS: affects firefly luciferase, flagging false hits in luciferase stimulation screens; P08659; ATPlite luciferase biochemical, luminescence, 10 min; 0 = ATP-free wells, 1 = DMSO control; activation factor at 10 µM; 200,000 tested, under 10 active; AID 1027;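 active means luciferase activation factor, scaled between plate controls, of at least 2 with compound at 10 µM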
#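 System: luciferase plus luciferin reagent, cell-free; medium: PBS as buffer for the ATP substrate; dosing: test compounds dosed from 2 mM stocks in 100% DMSO; timing: 10 min post-reagent at room temperature; measured by: luminescence measurement of luciferase light output; evaluation: luciferase activation, seen as luminescence increase over controls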
# PPC-1+TRAIL kill: compounds killing PPC-1 cancer cells with TRAIL present (potentiator screen, no TRAIL-free arm) | actives 0.41% (n = 220,000) | cell killing (% activity), % at 4 µM or 5 µM | PPC-1 cells + TRAIL, ATPLite viability luminescence;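 active means cell killing above 50% in the first pass at 4 µM, then a duplicate retest at 5 µM averaging 50% or more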
# TRAIL sens C8: sensitizes caspase-8 expressing cells to TRAIL; NB7+C8 cells + TRAIL, ATPlite viability luminescence; inhibition (viability loss, TRAIL sensitization), % at 10 µM; actives 1% (n = 360,000); AID 624354;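 active means compounds causing at least 50% loss of cell viability in the single-dose screen, relative to plate controls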
# A number is an active result; 0 = inactive; - = not tested or not shown. The list is not random: actives were taken first. Their share in the collection is about 1.5%.
SMILES,FLuc inhib CS,FLuc stim CS,PPC-1+TRAIL kill,TRAIL sens C8
CC(C)n1cnc2cc(NCc3nc4ccccc4n3C)ccc21,54.2,0,0,0
CCC1CCCCN1Cc1nc(Cc2ccccc2Cl)no1 (stereo unspecified),-,-,0,85.2
N#CC(CCc1ccccc1[N+](=O)[O-])(CCc1ccccc1[N+](=O)[O-])C(N)=O,-,-,-,0
CCN(CC)CCCNc1ccc(-c2nnc(-c3ccc(OCC(C)C)cc3)o2)cn1,-,-,-,86.6
CC(C)N1CCc2c(sc(NC(=O)c3ccc([N+](=O)[O-])o3)c2C(N)=O)C1,-,-,-,51.6
Cc1cc(C)c(CN2CCN(CCCn3ccc(NC(=O)OCc4ccccc4)nc3=O)CC2)c(C)c1,-,-,-,0
Nc1ccc2oc(-c3cccc4ccccc34)nc2c1,0,0,0,0
N#CCSc1ccc(-c2nc3ccccc3[nH]2)cn1,58,0,0,0
COc1ccc(/C=C/C(=O)NC(=S)Nc2ccccn2)cc1,-,-,-,50.8
Cc1ccc2cc3cc(C(=O)N4CCCCC4C)oc3nc2c1 (stereo unspecified),55.0,0,0,0
COc1cc(NC(=O)c2cc(S(=O)(=O)N3CCCCC3)c[nH]2)cc(OC)c1,-,-,-,0
N/C(=N\N=C\c1ccc2c(c1)OCO2)c1nonc1N,78.5,0,0,0
COc1cc(SC#N)ccc1N=Cc1c(C)[nH]n(-c2ccc(Cl)cc2)c1=O,0,0,0,67.9
Cc1cccc(Nc2nc(N)nc(CSc3nccc(C)n3)n2)c1,0,0,0,0
C=CCNC(=S)N/N=C/c1ccc(C)cc1C,62.9,0,0,0
CCN1CCN(Cc2ccc(NC(=O)c3cc(NC(=O)c4ccno4)cc(OC)c3)cc2C(F)(F)F)CC1,-,-,0,0
CC(=O)Nc1ccc(N=Cc2c(O)c3ccccc3oc2=O)cc1,-,-,-,0
CN(C)c1ccc(C(=O)c2ccccc2)cc1,0,0,0,0
CCNC(=S)N/N=C/c1cc(C)ccc1C,0,0,0,0
O=c1oc2c(CN3CCCCC3)c(O)ccc2cc1-c1nc2ccccc2[nH]1,0,0,0,0
O=C(O)/C=C/c1cccc(NC(=O)c2ccc(Cl)cc2)c1,67.6,0,-,0
CCOC(=O)Cc1csc(NC(=O)/C=C\c2ccccc2)n1,59.4,0,0,0
O=C1c2ccccc2S(=O)(=O)N1CC1CC(c2ccccc2)=NO1 (stereo unspecified),0,0,0,0
N/C(=N\OC(=O)/C=C/c1ccccc1)c1ccccn1,82.2,0,0,0
c1ccc2[nH]c(N3CCOCC3)nc2c1,0,0,0,0
SMILES,FLuc inhib CS,FLuc stim CS,PPC-1+TRAIL kill,TRAIL sens C8
Cc1occc1C(=O)O/N=C(\N)c1ccc(Cl)cc1,-,-,0,87.0
COc1ccc2ccc(OC)c(/C=N/NC(=O)c3cc4ccccc4o3)c2c1,-,-,-,0
O=C1c2cccc3cccc(c23)C(=O)N1c1nccs1,0,0,0,0
CC(=O)NCC1(c2ccccc2)CCN(CCCC(=O)c2ccc(F)cc2)CC1,-,-,-,0
CCCCCC(O)CCCC(=O)O (stereo unspecified),-,-,-,0
CC(OC(=O)C1CC(=O)N(Cc2ccco2)C1)C(=O)Nc1ccccc1[N+](=O)[O-] (stereo unspecified),-,-,-,0
CCCOc1ccc(/C=N/Nc2ccccn2)cc1OC,58,0,0,0
CCCCCC(=O)N1C[C@@H](n2cc(COC(=O)c3ccccc3)nn2)[C@H](O)C[C@@H]1c1ccc(Cl)cc1,-,-,-,0
C[C@@H]1CCCCO[C@@H](CN(C)C(=O)CCCN(C)C)[C@@H](C)CN([C@H](C)CO)C(=O)c2cc(N(C)C)ccc2O1,-,-,-,0
CCS(=O)(=O)c1ncc(Cl)c(C(=O)Nc2ccc(C)cc2)n1,-,-,-,84.1
CC1(C)N=C(N)N=C(N)N1CCCCc1ccccc1,-,-,-,67.0
Cc1ccc(S(=O)(=O)N2C(=O)CCC2C(=O)O/N=C(\N)c2ccc([N+](=O)[O-])cc2)cc1 (stereo unspecified),-,-,-,0
Nc1nc(N)c2cc(S(=O)(=O)c3cccc(C(F)(F)F)c3)ccc2n1,-,-,-,73.4
CC(C)Nc1ccc(Nc2ccnc3cc4ccccc4cc23)cc1,-,-,0,91.7
Cc1ccc2oc(C(=O)Nc3nnc(C)s3)c(C)c2c1,59.0,0,0,0
COc1ccc(-c2cc(C)nc3c(-c4ccccc4)cnn23)cc1,51.4,0,0,0
Cc1cc(N/N=C/c2ccc(O)c(C)c2O)nc(-c2ccccc2O)n1,0,0,64.3,0
O=C(Cc1ccc(S(=O)(=O)N2CCOCC2)s1)N1CCN(S(=O)(=O)c2cccc([N+](=O)[O-])c2)CC1,-,-,-,0
COc1ccc(-c2cn3cc(C)ccc3n2)cc1Br,94,0,87,75
COc1ccccc1-c1c(C)nn2c(-c3ccccc3)cc(C)nc12,-,-,0,0
CCOc1cccc2sc(N(CCCN(C)C)C(=O)c3ccc(S(=O)(=O)N4CCc5ccccc5C4)cc3)nc12,-,-,-,68.3
Nc1nc(CCl)nc(Nc2ccccc2)n1,0,0,0,0
OC[C@H]1O[C@@H](n2cnc3c(NC4CCCC4)ncnc32)[C@H](O)[C@@H]1O,0,0,0,0
O=C1c2ccccc2S(=O)(=O)N1CC1CC(c2ccc(Cl)cc2)=NO1 (stereo unspecified),50.1,0,0,0
N/C(=N\OC(=O)c1ccc(=O)n(Cc2ccccc2)c1)c1ccccn1,0,0,0,0
SMILES,FLuc inhib CS,FLuc stim CS,PPC-1+TRAIL kill,TRAIL sens C8
O=C1c2cccc3c([N+](=O)[O-])ccc(c23)C(=O)N1c1ccc(Cl)cn1,0,0,0,0
O=C(CCl)N(C/C=C/c1ccccc1)c1ccc2c(c1)OCCO2,0,0,0,92
CN1CCN(CCCNc2c(C=O)c(=O)[nH]c3ccccc23)CC1,-,-,-,0
CCOc1nc(OCC)c2[nH]c(C(=O)O)c(Br)c2n1,-,-,-,0
CCNC(=O)C1(C)CCCN(Cc2cc(-c3ccccc3)n(C)n2)C1 (stereo unspecified),-,-,-,0
COc1ccc(C)cc1S(=O)(=O)N1CCN(C/C=C/c2ccccc2)CC1,-,-,-,0
